Experimental data taken from ChEMBL document CHEMBL3526060, “Impact of hydrolysis-mediated clearance on the pharmacokinetics of novel anaplastic lymphoma kinase inhibitors” (Drug Metab Dispos, 2013).

Experiments:
[1] = AUC (0 to infinity) in CD-1 mouse at 2 mg/kg, iv administered as single bolus dose by LC-MS/MS analysis; type: ADME, organism-based; design: time infinity, dose 2 mg/kg, route intravenous; details: plasma
Summary of the method: (§1)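 Single 2 mg/kg IV bolus via lateral tail vein to male CD-1 mice. Mice euthanized at 0.083–24 h, 3 per time point (27 animals); cardiac-puncture blood into heparin on ice, plasma spun at 4 °C and immediately extracted with acetonitrile/0.1% formic acid plus IS, LC-MS/MS. Noncompartmental CL = Dose/AUC0–inf, t1/2 = 0.693/k, Vss from AUMC/AUC, MRT = Vss/CL.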

[2] = Plasma clearance in CD-1 mouse at 2 mg/kg, iv administered as single bolus dose by LC-MS/MS analysis; type: ADME, organism-based; design: dose 2 mg/kg, route intravenous; summary of the method: as §1
[3] = Mean residence time in CD-1 mouse at 2 mg/kg, iv administered as single bolus dose by LC-MS/MS analysis; type: ADME, organism-based; design: dose 2 mg/kg, route intravenous; details: in vivo; summary of the method: as §1
[4] = Half life in CD-1 mouse at 2 mg/kg, iv administered as single bolus dose by LC-MS/MS analysis; type: ADME, organism-based; design: dose 2 mg/kg, route intravenous; details: in vivo; summary of the method: as §1
[5] = Volume of distribution at steady state in CD-1 mouse at 2 mg/kg, iv administered as single bolus dose by LC-MS/MS analysis; type: ADME, organism-based; design: dose 2 mg/kg, route intravenous; details: in vivo, read-out: Vdss; summary of the method: as §1
[6] = In vitro half life in CD-1 mouse plasma at 0.83 uM by LC-MS/MS analysis; type: ADME, cell-free
Summary of the method: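 Screening stability: compound at 0.83 µM in mouse plasma at 37 °C, up to 3 h; timed aliquots quenched into acetonitrile with tolbutamide IS, centrifuged, LC-MS/MS; half-life from depletion, CLint = (0.693/t1/2)/plasma concentration.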

[7] = system: Plasma; assay: Drug metabolism in CD-1 mouse plasma assessed as hydrolysis metabolite formation rate by LC-MS/MS analysis; type: ADME, cell-free; details: for Km: read-out: Km(app)
Summary of the method: (§2)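 Mouse plasma depletion kinetics at 37 °C, substrate range 0.0023–5 µM, up to 3 h; samples quenched into acetonitrile/tolbutamide, LC-MS/MS. CLint per concentration from t1/2; apparent Vmax and Km fitted by nonlinear regression to Michaelis-Menten, formation rate simulated from fit; mean of two replicates.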

[8] = Drug metabolism in CD-1 mouse liver microsomes assessed as hydrolysis metabolite formation rate by LC-MS/MS analysis; type: ADME; details: for Km: read-out: Km(app)
Summary of the method: (§3)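 Mouse liver microsomes 0.25 mg/mL in 0.1 M phosphate pH 7.4, with or without 1 mM NADPH, substrate 0.0023–5 µM; sampling to 40 min into acetonitrile/IS, LC-MS/MS depletion. Hydrolysis Vmax/Km solved from no-NADPH incubations, then NADPH-dependent constants; metabolite formation rate simulated from fitted constants; duplicates.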

[9] = Drug metabolism in CD-1 mouse NADPH-fortified liver microsomes assessed as hydrolysis metabolite formation rate by LC-MS/MS analysis; type: ADME; details: for Km: read-out: Km(app); summary of the method: as §3
[10] = system: Plasma; assay: Drug metabolism in CD-1 mouse plasma assessed as maximum intrinsic clearance for hydrolysis metabolite formation by LC-MS/MS analysis; type: ADME, cell-free; summary of the method: as §2
[11] = Ratio of drug level in blood to plasma in CD-1 mouse at 1 uM treated 20 mins after amide hydrolysis inhibitor DFP challenge measured after 1 hr by LC-MS/MS analysis; type: ADME; details: whole blood
Summary of the method: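 Fresh whole blood pre-incubated 20 min with 100 µM DFP, warmed to 37 °C, spiked to 1 µM, incubated 1 h, then plasma separated; reference plasma spiked at 1 µM. Extracted with 6 volumes acetonitrile/IS, LC-MS/MS; ratio = reference plasma peak area / treated plasma peak area.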

[12] = Fraction unbound in CD-1 mouse liver microsomes after 7 hrs by equilibrium dialysis method; type: ADME
Summary of the method: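 Equilibrium dialysis of 0.25 mg/mL mouse liver microsomes in phosphate buffer against PBS, 7 h at 37 °C, 5% CO2, test compound 0.1, 0.5 or 2 µM, triplicate; LC-MS/MS; fraction unbound = buffer/microsome concentration.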

[13] = Fraction unbound in CD-1 mouse plasma after 7 hrs by equilibrium dialysis method; type: ADME, cell-free
Summary of the method: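 Mouse plasma pre-treated 20 min with 100 µM DFP to block hydrolysis, spiked at 0.1, 0.5 or 2 µM, equilibrium dialysis against PBS for 7 h at 37 °C, 5% CO2, triplicate; matrix-matched samples extracted with acetonitrile/IS, LC-MS/MS; fu = buffer/plasma concentration.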

AUC(0-inf) [1] [µM·h]	clearance [2] [mL/min/kg]	MRT [3] [h]	half-life [4] [h]	Vd [5] [L/kg]	half-life at 0.83 µM [6] [h]	Vmax(app) [7] [pmol/min/mL]	Km [7] [µM]	Vmax(app) [8] [pmol/min/mg]	Km [8] [µM]	Vmax(app) [9] [pmol/min/mg]	Km [9] [µM]	CL [10] [uL/min.ml]	blood plasma ratio at 1 h, 1 µM [11]	fraction unbound at 7 h [12]	fraction unbound at 7 h [13]	Structure (SMILES)
0.957	58.5	1.28	1.01	4.49	2.9	3.81	0.357	5.12	0.0292	143	0.936	10.7	0.9	0.53	0.046	CC(C)NC(=O)[C@H]1CC[C@@H](n2/c(=N/C(=O)c3cc(F)cc(F)c3)[nH]c3ccc(CN4CCC(C(C)(C)O)CC4)cc32)CC1
1.53	35.7	2.56	2.08	5.47	8.2	0.305	0.146	2.49	0.053	279	1.9	2.09	0.9	0.22	0.011	CC(C)NC(=O)[C@H]1CC[C@@H](n2/c(=N/C(=O)c3cc(F)cc(Cl)c3)[nH]c3ccc(CN4CCC(C(C)(C)O)CC4)cc32)CC1
